Screens as filed in PubChem BioAssay.
RAD52 anneal inh: inhibitors of human RAD52 DNA annealing | P43351 | recombinant RAD52 DNA annealing, FRET fluorescence | inhibition, % at 18.7 µM | 360,000 compounds, 0.46% hits | AID 651710;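 active = every replicate showing at least 50% inhibition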
rRNA inh HTS: inhibits bacterial ribosomal RNA function over humanized ribosomes; E. coli WT GFP vs humanized-ribosome RFP mutants, fluorescence, 24 h; active compounds read low; DMSO median 0, no signal -100; GFP signal change (wild-type ribosome), % (no concentration beside the values); 350,000 compounds, 1.6% hits; AID 720706;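 active = significant combined selectivity score with lowered wild-type GFP, culture density cut under 30%, mutant RFP and density less affected; inactive = any of these conditions unmet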
AF4-AF9 inh: MLL-AF4/AF9 protein interaction inhibition | inhibition, % at 10 µM | AlphaScreen, biotin-AF4 peptide binding to FLAG-AF9 | 350,000 compounds, 0.47% hits | P42568 | AID 651704;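 active = every replicate reaching a set inhibition limit, whatever the replicate mean, cut at about 25% in these data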;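 note: 0% = plate neutral control median and 100% = total signal loss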
Target sequence (P42568 whole entry, looked up): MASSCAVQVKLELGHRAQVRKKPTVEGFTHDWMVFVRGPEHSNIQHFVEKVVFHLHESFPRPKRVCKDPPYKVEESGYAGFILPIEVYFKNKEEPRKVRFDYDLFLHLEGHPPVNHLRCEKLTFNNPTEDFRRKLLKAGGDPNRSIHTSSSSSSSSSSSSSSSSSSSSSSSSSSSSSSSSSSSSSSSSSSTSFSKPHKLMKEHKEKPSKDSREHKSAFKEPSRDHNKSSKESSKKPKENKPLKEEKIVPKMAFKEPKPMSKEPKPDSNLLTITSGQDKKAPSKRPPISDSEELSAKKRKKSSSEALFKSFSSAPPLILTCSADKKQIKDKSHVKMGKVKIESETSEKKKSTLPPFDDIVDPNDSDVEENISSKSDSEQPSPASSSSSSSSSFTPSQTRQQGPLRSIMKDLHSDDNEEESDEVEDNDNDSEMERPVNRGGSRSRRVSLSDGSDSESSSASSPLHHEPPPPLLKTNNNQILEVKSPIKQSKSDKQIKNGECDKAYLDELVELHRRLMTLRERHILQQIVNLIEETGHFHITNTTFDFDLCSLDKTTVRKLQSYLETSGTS
E-sel inducer: E-selectin induction on HUVECs; HUVEC E-selectin immunofluorescence imaging; normalized: neutral wells 0, TNF-alpha wells 100; 260,000 compounds, 0.37% hits; AID 686992; P16581; activation, % at 7.58 µM;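 active = mean E-selectin-positive cell signal at least 10% of the positive control, reached in at least 60% of replicates, without over 20% cell loss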
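Assay system: HUVEC, human umbilical vein endothelial cells / Amount: 3,000 HUVEC/well / Controls: TNF-alpha positive control, DMSO neutral control / Compound dosing: single concentration / Medium: EGM-2 over gelatin coat / Evaluation: percent E-selectin-positive cells / Signal: immunofluorescence imaging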
RAD54 inh: blocks human RAD54 Holliday junction branch migration; Q92698; FAM/BHQ fluorescence; inhibition, % at 10.4 µM; 360,000 compounds, 0.14% hits; AID 602329;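 active = mean normalized replicate activity at least 40 and at least half of replicates scoring 40 or more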;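 note: 0% = median of neutral control wells and 100% = median of positive control wells; inhibitors cause a drop in the FAM fluorescence signal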
GSIS activator: GLuc luminescence reporter in INS-1E cells, primary screen for activators of glucose-dependent secretion of insulin. INS-1E GLuc reporter insulin secretion, 2-3 h. activation, % at 16.6 µM. 370,000 compounds, 0.61% hits;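 active = lowest replicate activation of at least 40%, so every replicate reaches that level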;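 note: 0% = median of neutral control wells and 100% = median of IBMX positive control wells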
DNA binder FP: DNA binding artifact in RAD52 counter-screen | Salmon sperm DNA/acridine orange FP displacement | AC50, µM | AID 652128 | 1,000 compounds, 8% hits | shares compounds with RAD52 anneal inh;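 active = fitted half-maximal concentration for signal loss at or below twice the highest dose tested, in every separate run, actives reach about 64 µM in these data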
An asterisk follows results filed as active; ! = a repeat was not active. Shown are actives, neighbours in structure and some others; about 2.6% of the full set was active somewhere.

How did CC(=O)c1ccc2noc(-c3ccc(Cl)cc3)c2c1 do in these assays?
RAD52 anneal inh: -12; rRNA inh HTS: 7; AF4-AF9 inh: 4; GSIS activator: 1

Results for CCc1ccc2nc(N=C(N)N)nc(C)c2c1 ?
RAD52 anneal inh: 51*; rRNA inh HTS: -16; AF4-AF9 inh: 2; E-sel inducer: -3; GSIS activator: -3; DNA binder FP: inactive

Results for O=c1[nH]c(CN2CCN(c3ccccc3O)CC2)nc2scc(-c3ccccc3Cl)c12 ?
RAD52 anneal inh: -29; rRNA inh HTS: -32; AF4-AF9 inh: 2; RAD54 inh: 5; GSIS activator: 13

How did COc1ccc2c3c(n(C)c2c1)[C@H](CO)NCC31CN(Cc2ccc(Cl)cc2)C1 do in these assays?
rRNA inh HTS: -21; GSIS activator: -4

How did CO[C@H]1CN(C)C(=O)c2cc(NC(=O)Nc3ccc(Cl)c(Cl)c3)ccc2OC[C@@H](C)NC[C@@H]1C do in these assays?
RAD52 anneal inh: 39; rRNA inh HTS: -4; E-sel inducer: 0; RAD54 inh: 15; GSIS activator: -3

How did Cc1cc(N)ccc1NC(=O)CN1CCCC1 do in these assays?
RAD52 anneal inh: 101*; rRNA inh HTS: -1; AF4-AF9 inh: 4; E-sel inducer: 0; RAD54 inh: 24; GSIS activator: 17; DNA binder FP: inactive

What do the screens show for `CC(C)C(=O)Nc1ccc2c(c1)C(=O)N(C)[C@@H]1CC[C@@H](CC(=O)N[C@@H](C)c3ccccc3)O[C@@H]1CO2`?
rRNA inh HTS: 6; E-sel inducer: 0; RAD54 inh: -4; GSIS activator: -1

How did Cc1cc2nc(N=C(N)N)nc(C)c2cc1C do in these assays?
RAD52 anneal inh: 84*; rRNA inh HTS: 8; AF4-AF9 inh: 3; E-sel inducer: 2; RAD54 inh: inconclusive; GSIS activator: -3; DNA binder FP: inactive

How did CO[C@@H]1CN(C)C(=O)c2ccc(NS(=O)(=O)c3ccc(Cl)cc3)cc2OC[C@H](C)N(C)C[C@H]1C do in these assays?
RAD52 anneal inh: 11; rRNA inh HTS: 1; AF4-AF9 inh: -2; E-sel inducer: 0; RAD54 inh: -1; GSIS activator: 4

How did CNC[C@@H]1Oc2ccc(NC(=O)NC(C)C)cc2CC(=O)N(C)C[C@@H]1C do in these assays?
rRNA inh HTS: 1; GSIS activator: 12

How did C[C@@H]1CCCCO[C@@H](CN(C)S(=O)(=O)c2ccc(Cl)cc2)[C@@H](C)CN([C@H](C)CO)C(=O)c2cc(NS(C)(=O)=O)ccc2O1 do in these assays?
RAD52 anneal inh: 13; rRNA inh HTS: -1; AF4-AF9 inh: 1; E-sel inducer: 0; RAD54 inh: -2; GSIS activator: 10

What do the screens show for `CCSc1ccc(-c2cc(NC=O)c3ncc(-c4cccc(C(=O)NCCN(C)C)c4)n3c2)cc1`?
RAD52 anneal inh: 66*; rRNA inh HTS: -33; AF4-AF9 inh: 43*; E-sel inducer: 0; RAD54 inh: 10; GSIS activator: 26; DNA binder FP: inactive

How did O=C(Nc1nccs1)[C@H]1[C@H](CO)[C@H]2Cn3c(cccc3=O)[C@H]2N1C(=O)C1CCCC1 do in these assays?
RAD52 anneal inh: -19; rRNA inh HTS: 0; E-sel inducer: -1; GSIS activator: -9

How did CN1C(=O)c2cc(NC(=O)c3ccno3)ccc2OC[C@H]2O[C@@H](CC(=O)Nc3ccccc3)CC[C@@H]21 do in these assays?
RAD52 anneal inh: 0; rRNA inh HTS: -2; AF4-AF9 inh: -1; E-sel inducer: 0; RAD54 inh: -5; GSIS activator: 1

What do the screens show for `O=C(Cc1ccc(Cl)cc1)NCCc1c[nH]c2ccccc12`?
RAD52 anneal inh: -10; rRNA inh HTS: -20; AF4-AF9 inh: 2; E-sel inducer: 0; RAD54 inh: 9; GSIS activator: -23

How did CCCN1C[C@H](C)[C@@H](OC)CN(C)C(=O)c2ccc(NC(=O)c3ccccc3F)cc2OC[C@@H]1C do in these assays?
RAD52 anneal inh: 12; rRNA inh HTS: 2; AF4-AF9 inh: -2; E-sel inducer: 0; GSIS activator: -6

Results for CC1Nc2ncnc(N3CCc4ccccc4C3)c2N(Cc2ccc(Br)cc2)C1=O (stereo unspecified) ?
RAD52 anneal inh: -41; rRNA inh HTS: 1; AF4-AF9 inh: 2; E-sel inducer: -1; RAD54 inh: 1; GSIS activator: -14

Results for CN(C)CC/C=C1\c2cc(Cl)ccc2Sc2cc(F)c(F)cc21 ?
RAD52 anneal inh: 62*; rRNA inh HTS: -48; AF4-AF9 inh: 31*; E-sel inducer: 3; DNA binder FP: inactive

What do the screens show for `COc1cc(COCC(O)CN2CCN(CCN3C(=O)c4cccc5cccc(c45)C3=O)CC2)cc(OC)c1OC` (stereo unspecified)?
RAD52 anneal inh: 85*; rRNA inh HTS: -7; AF4-AF9 inh: 3; GSIS activator: 16; DNA binder FP: inactive

How did Fc1ccc2c(c1)Sc1ccc(Cl)cc1CC2N1CCN(CCC2OCCO2)CC1 (stereo unspecified) do in these assays?
RAD52 anneal inh: 81*; rRNA inh HTS: -46; AF4-AF9 inh: 16; E-sel inducer: 0; GSIS activator: 18; DNA binder FP: inactive

How did Cc1cc(C(=O)OC(C)C(=O)NC2CCCCC2C)c2ccccc2n1 (stereo unspecified) do in these assays?
RAD52 anneal inh: 51*; AF4-AF9 inh: 1; E-sel inducer: 0; RAD54 inh: -4; GSIS activator: -4; DNA binder FP: inactive

What do the screens show for `O=C(C[C@H]1CC[C@@H]2NC[C@@H](O)COC[C@H]2O1)NCc1ccc(Oc2ccccc2)cc1`?
RAD52 anneal inh: 19; rRNA inh HTS: 4; AF4-AF9 inh: 7; E-sel inducer: 0; RAD54 inh: 0; GSIS activator: -2

What do the screens show for `CN(C)C(=O)C[C@H]1CC[C@H]2[C@@H](COc3ccc(NC(=O)C4CCC4)cc3C(=O)N2C)O1`?
RAD52 anneal inh: -5; rRNA inh HTS: 3; AF4-AF9 inh: -4; E-sel inducer: 0; GSIS activator: 4

What do the screens show for `Cc1cc(N/N=C/c2ccccc2O)c2ccccc2n1`?
RAD52 anneal inh: 102*; rRNA inh HTS: -51; AF4-AF9 inh: inconclusive; RAD54 inh: 104*; GSIS activator: -3; DNA binder FP: inactive
